# Active and inactive are the calls of the source. The rule behind the calls is not given here.
# Columns and labels:
# Mus musculus [1] = experiment: Anticonvulsant activity in CF1 albino mouse assessed as protection against scMet-induced seizures at 50 mg/kg, ip after 4 hrs; assay type: functional, organism-based; parameters: dose 50 mg/kg
# In short: (§1)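 Adult male CF no. 1 albino mice (18-25 g) dosed intraperitoneally with compound suspended in 0.5% methylcellulose (0.01 mL/g). Convulsant challenge given subcutaneously as a 0.85% pentylenetetrazol solution in 0.9% saline. Read-out is animals protected over animals tested, with neurotoxicity scored in parallel.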
# Mus musculus [2] = experiment: Anticonvulsant activity in CF1 albino mouse assessed as protection against maximal electroshock-induced seizures at 150 mg/kg, ip after 0.5 hrs; assay type: functional, organism-based; parameters: dose 150 mg/kg
# In short: (§2)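 Adult male CF no. 1 albino mice (18-25 g). Test compound suspended in 0.5% methylcellulose and given intraperitoneally at 0.01 mL/g body weight. Maximal electroshock challenge at the stated time. Read-out is the number of animals protected over the number tested; neurotoxicity is scored in parallel.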
# Mus musculus [3] = experiment: Anticonvulsant activity in CF1 albino mouse assessed as protection against scMet-induced seizures at 150 mg/kg, ip after 4 hrs; assay type: functional, organism-based; parameters: dose 150 mg/kg; in short: as §1
# Mus musculus [4] = experiment: Anticonvulsant activity in CF1 albino mouse assessed as protection against maximal electroshock-induced seizures at 50 mg/kg, ip after 0.5 hrs; assay type: functional, organism-based; parameters: dose 50 mg/kg; in short: as §2
# Mus musculus [5] = experiment: Anticonvulsant activity in CF1 albino mouse assessed as protection against maximal electroshock-induced seizures at 450 mg/kg, ip after 0.5 hrs; assay type: functional, organism-based; parameters: dose 450 mg/kg; in short: as §2
# Mus musculus [6] = experiment: Anticonvulsant activity in CF1 albino mouse assessed as protection against maximal electroshock-induced seizures at 450 mg/kg, ip after 4 hrs; assay type: functional, organism-based; parameters: dose 450 mg/kg; in short: as §2
# Mus musculus [7] = experiment: Anticonvulsant activity in CF1 albino mouse assessed as protection against scMet-induced seizures at 50 mg/kg, ip after 0.5 hrs; assay type: functional, organism-based; parameters: dose 50 mg/kg; in short: as §1
# Mus musculus [8] = experiment: Anticonvulsant activity in CF1 albino mouse assessed as protection against maximal electroshock-induced seizures at 150 mg/kg, ip after 4 hrs; assay type: functional, organism-based; parameters: dose 150 mg/kg; in short: as §2
# Mus musculus [9] = experiment: Anticonvulsant activity in CF1 albino mouse assessed as protection against maximal electroshock-induced seizures at 50 mg/kg, ip after 4 hrs; assay type: functional, organism-based; parameters: dose 50 mg/kg; in short: as §2
# Mus musculus [10] = experiment: Neurotoxicity in CF1 albino mouse at 150 mg/kg, ip after 4 hrs; assay type: toxicity, organism-based; parameters: dose 150 mg/kg, route intraperitoneal; conditions: in vivo
# In short: (§3)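 Male CF no. 1 albino mice (18-25 g) received a single ip dose as a suspension in 0.5% methylcellulose. The read-out was the number of animals showing neurotoxicity (minimal motor impairment) over the number tested.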
# Mus musculus [11] = experiment: Neurotoxicity in CF1 albino mouse at 450 mg/kg, ip after 0.5 hrs; assay type: toxicity, organism-based; parameters: dose 450 mg/kg, route intraperitoneal; conditions: in vivo; in short: as §3
# Mus musculus [12] = experiment: Anticonvulsant activity in CF1 albino mouse assessed as protection against scMet-induced seizures at 450 mg/kg, ip after 0.5 hrs; assay type: functional, organism-based; parameters: dose 450 mg/kg; in short: as §1
# Mus musculus [13] = experiment: Anticonvulsant activity in CF1 albino mouse assessed as protection against scMet-induced seizures at 150 mg/kg, ip after 0.5 hrs; assay type: functional, organism-based; parameters: dose 150 mg/kg; in short: as §1
# Mus musculus [14] = experiment: Neurotoxicity in CF1 albino mouse at 50 mg/kg, ip after 4 hrs; assay type: toxicity, organism-based; parameters: dose 50 mg/kg, route intraperitoneal; conditions: in vivo; in short: as §3
# Mus musculus [15] = experiment: Anticonvulsant activity in CF1 albino mouse assessed as protection against scMet-induced seizures at 450 mg/kg, ip after 4 hrs; assay type: functional, organism-based; parameters: dose 450 mg/kg; in short: as §1
# Mus musculus [16] = experiment: Teratogenic effect in SWV mouse assessed as resorptions at 452 mg/kg, ip administered on morning of day 8 of gestation; assay type: toxicity, organism-based; parameters: dose 452 mg/kg, route intraperitoneal; conditions: in vivo
# In short: (§4)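 Inbred SWV mouse strain, highly susceptible to valproate-induced neural tube defects. Each pregnant dam received a single ip injection on gestation day 8.5. Test compounds spanned 1.8-4.2 mmol/kg, the reference drug was given as its sodium salt, and controls received 25% aqueous Cremophor EL. Groups were compared by Fisher's exact test (p < 0.05).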
# Mus musculus [17] = experiment: Teratogenic effect in SWV mouse assessed as resorptions at 301 mg/kg, ip administered on morning of day 8 of gestation; assay type: toxicity, organism-based; parameters: dose 301 mg/kg, route intraperitoneal; conditions: in vivo; in short: as §4
# Mus musculus [18] = experiment: Teratogenic effect in SWV mouse assessed as dead fetuses at 301 mg/kg, ip administered on morning of day 8 of gestation; assay type: toxicity, organism-based; parameters: dose 301 mg/kg, route intraperitoneal; conditions: in vivo
# Mus musculus [19] = experiment: Teratogenic effect in SWV mouse assessed as live fetuses at 301 mg/kg, ip administered on morning of day 8 of gestation; assay type: toxicity, organism-based; parameters: dose 301 mg/kg, route intraperitoneal; conditions: in vivo; in short: as §4
# Mus musculus [20] = experiment: Teratogenic effect in SWV mouse assessed as number of litters at 600 mg/kg, ip administered on morning of day 8 of gestation; assay type: toxicity, organism-based; parameters: dose 600 mg/kg, route intraperitoneal; conditions: in vivo; in short: as §4
# Mus musculus [21] = experiment: Teratogenic effect in SWV mouse assessed as number of implants at 600 mg/kg, ip administered on morning of day 8 of gestation; assay type: toxicity, organism-based; parameters: dose 600 mg/kg, route intraperitoneal; conditions: in vivo; in short: as §4
# Rattus norvegicus = experiment: Anticonvulsant activity in po dosed albino Sprague-Dawley rat assessed as protection against scMet-induced seizures; assay type: functional
# In short: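 Male Sprague-Dawley albino rats (100-150 g) were dosed orally in 0.5% methylcellulose and tested by MES or by sc pentylenetetrazol (2.82% in 0.9% saline). Doses were varied to give 3-4 points between 0% and 100% protection. ED50 and 95% confidence intervals came from probit analysis.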
# Mus musculus [22] = experiment: Anticonvulsant activity in ip dosed CF1 albino mouse assessed as protection against 44 mA-current-induced seizure by 6Hz psychomotor seizure test; assay type: functional
# In short: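 In the 6 Hz psychomotor seizure test, male CF no. 1 albino mice (18-25 g) received the compound ip in 0.5% methylcellulose. Stimulation was at 32 or 44 mA. Doses were varied to give 3-4 points between 0% and 100% protection, and ED50 with 95% confidence interval came from probit analysis.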
# Mus musculus [23] = experiment: Teratogenic effect in VPA-induced SWV mouse assessed as fetuses with neural tube deffects at 301 mg/kg, ip administered on morning of day 8 of gestation; assay type: toxicity, organism-based; parameters: dose 301 mg/kg, route intraperitoneal; conditions: in vivo; in short: as §4
# Mus musculus [24] = experiment: Teratogenic effect in SWV mouse assessed as number of implants at 301 mg/kg, ip administered on morning of day 8 of gestation; assay type: toxicity, organism-based; parameters: dose 301 mg/kg, route intraperitoneal; conditions: in vivo; in short: as §4
# Mus musculus [25] = experiment: Teratogenic effect in SWV mouse assessed as resorptions at 600 mg/kg, ip administered on morning of day 8 of gestation; assay type: toxicity, organism-based; parameters: dose 600 mg/kg, route intraperitoneal; conditions: in vivo; in short: as §4
# Mus musculus [26] = experiment: Teratogenic effect in SWV mouse assessed as number of implants at 452 mg/kg, ip administered on morning of day 8 of gestation; assay type: toxicity, organism-based; parameters: dose 452 mg/kg, route intraperitoneal; conditions: in vivo; in short: as §4
# Mus musculus [27] = experiment: Teratogenic effect in SWV mouse assessed as number of litters at 452 mg/kg, ip administered on morning of day 8 of gestation; assay type: toxicity, organism-based; parameters: dose 452 mg/kg, route intraperitoneal; conditions: in vivo; in short: as §4
# Mus musculus [28] = experiment: Teratogenic effect in SWV mouse assessed as number of litters at 301 mg/kg, ip administered on morning of day 8 of gestation; assay type: toxicity, organism-based; parameters: dose 301 mg/kg, route intraperitoneal; conditions: in vivo; in short: as §4
# Mus musculus [29] = experiment: Teratogenic effect in SWV mouse assessed as dead fetuses at 600 mg/kg, ip administered on morning of day 8 of gestation; assay type: toxicity, organism-based; parameters: dose 600 mg/kg, route intraperitoneal; conditions: in vivo
# Mus musculus [30] = experiment: Teratogenic effect in SWV mouse assessed as dead fetuses at 452 mg/kg, ip administered on morning of day 8 of gestation; assay type: toxicity, organism-based; parameters: dose 452 mg/kg, route intraperitoneal; conditions: in vivo
# Mus musculus [31] = experiment: Teratogenic effect in SWV mouse assessed as live fetuses at 452 mg/kg, ip administered on morning of day 8 of gestation; assay type: toxicity, organism-based; parameters: dose 452 mg/kg, route intraperitoneal; conditions: in vivo; in short: as §4
# Mus musculus [32] = experiment: Teratogenic effect in SWV mouse assessed as live fetuses at 600 mg/kg, ip administered on morning of day 8 of gestation; assay type: toxicity, organism-based; parameters: dose 600 mg/kg, route intraperitoneal; conditions: in vivo; in short: as §4
# Mus musculus [33] = experiment: Anticonvulsant activity in CF1 albino mouse assessed as protection against maximal electroshock-induced seizures at 400 mg/kg, ip; assay type: functional, organism-based; parameters: dose 400 mg/kg; in short: as §2
# Mus musculus [34] = experiment: Anticonvulsant activity in CF1 albino mouse assessed as protection against maximal electroshock-induced seizures at 60 mg/kg, ip; assay type: functional, organism-based; parameters: dose 60 mg/kg; in short: as §2
# Mus musculus [35] = species: Mus musculus; experiment: Protective index, ratio of TD50 for CF1 albino mouse to ED50 for scMet-induced CF1 albino seizure mouse model; assay type: functional
# In short: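 Ratio of TD50 to ED50 (MES or scMet) in male CF no. 1 mice (18-25 g) given ip doses in 0.5% methylcellulose. TD50 comes from minimal motor impairment: the dose was varied until four points lay between no impairment and all animals impaired. Both TD50 and ED50 were derived by probit analysis with 95% confidence intervals.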
# Mus musculus [36] = experiment: Anticonvulsant activity in ip dosed CF1 albino mouse assessed as protection against scMet-induced seizures; assay type: functional
# In short: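 Adult male CF no. 1 albino mice (18-25 g) dosed ip with compound suspended in 0.5% methylcellulose (0.01 mL/g body weight). Seizures were induced by subcutaneous pentylenetetrazol, given as a 0.85% solution in 0.9% saline. ED50 was found by varying the dose to give 3-4 points between 0% and 100% protection, then probit analysis with 95% confidence intervals.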
smiles,measurement,setting,value
CC1(C)C(C)(C)C1(Br)C(N)=O,Activity,Mus musculus [1],Non-toxic
same,Activity,Mus musculus [2],Non-toxic
same,Activity,Mus musculus [3],Non-toxic
same,Activity,Mus musculus [4],Non-toxic
same,Activity,Mus musculus [5],Non-toxic
same,Activity,Mus musculus [6],Non-toxic
same,Activity,Mus musculus [7],Non-toxic
same,Activity,Mus musculus [8],Non-toxic
same,Activity,Mus musculus [9],Non-toxic
same,Activity,Mus musculus [10],Non-toxic
same,Activity,Mus musculus [11],Toxic
same,Activity,Mus musculus [12],Non-toxic
same,Activity,Mus musculus [13],Non-toxic
same,Activity,Mus musculus [14],Non-toxic
same,Activity,Mus musculus [15],Non-toxic
CCCC(CCC)C(=O)O [VALPROIC ACID],Activity,Mus musculus [16],11.3%
same,Activity,Mus musculus [17],11%
same,Activity,Mus musculus [18],2.6%
same,Activity,Mus musculus [19],86.4%
same,Activity,Mus musculus [20],13
same,Activity,Mus musculus [21],131
same,ED50,Rattus norvegicus,646 mg/kg
same,ED50,Mus musculus [22],310 mg/kg
same,Activity,Mus musculus [23],1.5%
same,Activity,Mus musculus [24],154
same,Activity,Mus musculus [25],7.6%
same,Activity,Mus musculus [26],160
same,Activity,Mus musculus [27],13
same,Activity,Mus musculus [28],12
same,Activity,Mus musculus [29],10.7%
same,Activity,Mus musculus [30],0.6%
same,Activity,Mus musculus [31],88.1%
same,Activity,Mus musculus [32],81.7%
CCCC(F)(CCC)C(N)=O,Activity,Mus musculus [2],inactive
same,Activity,Mus musculus [33],Active
same,Activity,Mus musculus [34],inactive
same,PI,Mus musculus [35],3.8
same,ED50,Mus musculus [36],23 mg/kg

# From ChEMBL document CHEMBL1153988 (J Med Chem, 2009)
